The results in this text go back to ChEMBL document CHEMBL1649372, “Discovery of highly potent agents against influenza A virus” (Eur J Med Chem, 2011).

Each structure is given as a SMILES string. The source made the active and inactive calls. The calls are words filed in the database; no cut-off is given here. A value given as a limit tells only on which side of the number the result lay.

The test system of the first assay is Influenza A virus. Briefly: Ratio of compound IC50 to amantadine IC50 for Influenza A virus A/Hong Kong/8/68 (H3N2). Type of assay: functional.
Consider `C[C@@H]1[C@H]2C[C@@H](C[C@H]1/N=C/c1ccc(O)cc1)C2(C)C`, for which the “Ratio IC50” value came out at 240.

The next assay deals with Influenza A virus. Description: Antiviral activity against amantadine-sensitive Influenza A virus A/Hong Kong/8/68 (H3N2) infected in MDCK cells at 0.01 to 10 uM after 2 to 3 days by crystal violet staining by plaque reduction assay. Type of assay: functional, organism-based. The gist of the method:
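MDCK monolayer infected with 0.01 MOI A/Hong Kong/8/68 for 1 h at 37 °C. Inoculum removed and cells washed twice with PBS, then overlaid with 1% agar DMEM containing test agent. Plaque formation scored.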
For orientation: Plaque reduction counts the foci of infection that form in a cell layer.
As to `C[C@@H]1[C@H]2C[C@@H](C[C@H]1/N=C/c1ccc(O)cc1)C2(C)C`, the outcome was Active.

A further assay concerns Influenza A virus. Briefly: Antiviral activity against amantadine-sensitive Influenza A virus A/Hong Kong/8/68 (H3N2) infected in MDCK cells assessed as host cell survival after 72 hrs by CCK8 method. Type of assay: functional, organism-based. The gist of the method:
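Compounds added with TPCK and 0.3% BSA and preincubated 30 min at 37 °C. Cells then infected with about 0.01 MOI A/Hong Kong/8/68 (H3N2) and incubated 72 h at 37 °C in 5% CO2. CCK-8 reagent then added to read host cell survival.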
As a reminder, the IC50 is the point on the concentration scale where inhibition reaches its midpoint. `C[C@@H]1[C@H]2C[C@@H](C[C@H]1NCc1ccc(O)cc1)C2(C)C`: the IC50 is over 200 µM.
For `CCN[C@@H]1C[C@@H]2C[C@H]([C@H]1C)C2(C)C`, the concentration for half-maximal inhibition (IC50) is over 200 µM.
On the same count and under the same terms, as for `NC12CC3CC(CC(C3)C1)C2` [AMANTADINE], the figure is 21.1 µM; as for `Cc1ccc(/C=N/[C@@H]2C[C@@H]3C[C@H]([C@H]2C)C3(C)C)cc1`, 13.9 µM.
As to `CC(C)N[C@@H]1C[C@@H]2C[C@H]([C@H]1C)C2(C)C`, the half-maximal inhibitory concentration (IC50) was over 200 µM.
For `C[C@@H]1[C@H]2C[C@@H](C[C@H]1/N=C/c1ccccc1)C2(C)C`, the IC50 came to 7.78 µM.
On the same count and under the same terms, the result for `C[C@@H]1[C@H]2C[C@@H](C[C@H]1/N=C/c1cccc(O)c1)C2(C)C` reads 5.99 µM; that for `C[C@@H]1[C@H]2C[C@@H](C[C@H]1/N=C/c1ccc(O)cc1)C2(C)C`, 0.088 µM.
With `C[C@@H]1[C@H]2C[C@@H](C[C@H]1NCC1CC1)C2(C)C`, the IC50 came to 28.5 µM.
For the compound `C[C@@H]1[C@H]2C[C@@H](C[C@H]1/N=C/c1ccccc1O)C2(C)C`, the IC50 turned out to be 20.3 µM.
The same measure, in the same setting: the result for `C[C@@H]1[C@H]2C[C@@H](C[C@H]1/N=C/c1ccc(N(C)C)cc1)C2(C)C` reads 38.4 µM; that for `CN[C@@H]1C[C@@H]2C[C@H]([C@H]1C)C2(C)C`, 23.5 µM; that for `C[C@@H]1[C@H]2C[C@@H](C[C@H]1NCc1ccc(F)cc1)C2(C)C`, over 200 µM.
`C[C@@H]1[C@H]2C[C@@H](C[C@H]1/N=C/c1ccc(F)cc1)C2(C)C`: the IC50 is 16.3 µM.
On to `C[C@@H]1[C@H]2C[C@@H](C[C@H]1NC1CCCCC1)C2(C)C`, for which the concentration for half-maximal inhibition (IC50) was 43.7 µM.
